Published values collected from several papers.
Read-out: cell growth or viability

| SMILES | cell line | technique | time | measurement | result |
| --- | --- | --- | --- | --- | --- |
| CC(C)(C=O)Cc1cc(C(C)(C)C)c(O)c(C(C)(C)C)c1 | CAL-27 | – | 72 h | IC50 | > 20 µM |
| COc1cccc(Oc2ccccc2NC(=O)CNC(=O)c2cccc3ccccc23)c1 | UO-31 | SRB | 48 h | GI50 | 1.82 µM |
| COc1ccc(-c2ccc(-c3ccc(C(=N)N)nc3)s2)cc1Cl | UO-31 | – | – | GI50 | 1.55 µM |
| c1ccc(-c2n(Cc3ccc4ccccc4c3)cc[n+]2Cc2ccc3ccccc3c2)cc1 | HOP-92 | SRB | – | TGI | 2.28 µM |
| Nc1ncnc2c1ncn2[C@@H]1O[C@H](CO)[C@@H](O)[C@@H]1O | CAL-27 | – | 72 h | IC50 | > 20 µM |
| CCCc1n(Cc2ccc3ccccc3n2)cc[n+]1Cc1ccc2ccccc2c1 | HOP-62 | SRB | – | TGI | 5.38 µM |
| CN(C)CCOc1ccc(-c2nc(-c3ccncc3)c(-c3ccc4c(c3)CC/C4=N\O)[nH]2)cc1 | 451Lu | ATP luminescence | 72 h | EC50 | 0.67 µM |
| Cc1n(Cc2ccc3ccccc3n2)cc[n+]1Cc1ccc2ccccc2c1 | HOP-92 | SRB | – | TGI | 3.81 µM |
| CCCCc1ccc2[nH]c(NC(=O)OC)nc2c1 | CAL-27 | – | 72 h | IC50 | 0.27 µM |
| COc1cc(-c2ccc(-c3ccc(C(=N)N)nc3)s2)cc(OC)c1OC | UO-31 | – | – | GI50 | 1.88 µM |
| CCc1n(Cc2ccc3ccccc3n2)cc[n+]1Cc1ccc2ccccc2c1 | HOP-62 | SRB | – | TGI | 7.02 µM |
| COc1cc(Nc2nccc(-c3cnn4nc(OC)ccc34)n2)cc(C(F)(F)F)c1 | P31-FUJ | ATP luminescence | – | IC50 | 1.1 µM |
| S=C([S][Au-][P+](CCCCCC[P+]([Au-][S]C(=S)n1cccn1)(c1ccccc1)c1ccccc1)(c1ccccc1)c1ccccc1)n1cccn1 | UO-31 | – | – | GI50 | 0.933 µM |
| Cc1ccc2cncc(N3CCc4c(cc(Cn5ccnc5)cc4-c4cn(C)nc4C(F)(F)F)C3=O)c2c1 | K562 | ATP luminescence | 5 days | GI50 | 4.9 µM |
| COc1ccc(-c2ccc(-c3ccc(C(=N)N)nc3)s2)cc1 | UO-31 | – | – | GI50 | 1.64 µM |
